The source made the active and inactive calls. The rule behind the calls is not given here.
Legend:
[1] = system: LoVo; assay: Phototoxicity against human LoVo cells irradiated with 3.75 J/cm'2 after 72 hrs by MTT assay; format: functional, cell-based; conditions: light or radiation study
Procedure, shortened: (§1)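 Cells were seeded at 8 × 10³ and preincubated 18 h at 37 °C, 5% CO₂. Jurkat and K-562 grew in RPMI-1640, MCF-7 and NCTC-2544 in DMEM, and LoVo in Ham's F12, all with 10% FBS plus penicillin and streptomycin. Compounds in DMSO were diluted in HBSS, pH 7.2 (range 20–0.31; DMSO ≤1%) and applied 30 min at 37 °C. Wells were then UV-A irradiated (365 nm; 2.5 or 3.75 J/cm²), medium was replaced, and MTT was read after 72 h.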

[2] = system: Nucleic Acid; assay: Binding affinity to salmon testes DNA assessed as intercalation by linear dichroism experiment; format: nucleic-acid assay; conditions: Salmonidae
Procedure, shortened: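 Salmon testes DNA was mixed with compound at [Drug]/[DNA] ratios of 0, 0.02 and 0.04 in 10 mM phosphate buffer, pH 7.2. Samples were oriented in a rotating cylindrical flow cuvette (0.14 cm path, 800 rpm), and linear dichroism spectra were recorded over roughly 250–450 nm.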

[3] = system: Jurkat; assay: Phototoxicity against human Jurkat cells irradiated with 2.5 J/cm'2 after 72 hrs by MTT assay; format: functional, cell-based; conditions: light or radiation study; procedure, shortened: as §1
[4] = system: K562; assay: Phototoxicity against human K562 cells irradiated with 2.5 J/cm'2 after 72 hrs by MTT assay; format: functional, cell-based; conditions: K562, light or radiation study; procedure, shortened: as §1
[5] = system: Jurkat; assay: Induction of apoptosis in human Jurkat cells assessed as induction of loss of membrane potential at 1 uM after 4 hrs post-irradiation with 20 J/cm'2 by flow cytometry; format: functional
Procedure, shortened: (§2)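 Irradiated Jurkat cells treated with compound were collected 2 and 4 h after irradiation and resuspended in HBSS containing JC-1. Green (FL1) and orange (FL2) fluorescence were read by flow cytometry, with at least 10,000 events per sample. Values are mean ± SD of at least three independent experiments.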

[6] = system: MCF7; assay: Phototoxicity against human MCF7 cells irradiated with 3.75 J/cm'2 after 72 hrs by MTT assay; format: functional, cell-based; conditions: MCF7, light or radiation study; procedure, shortened: as §1
[7] = system: Jurkat; assay: Cell cycle arrest in human Jurkat cells assessed as accumulation in G1 phase at 1 uM irradiated with 25 J/cm'2 after 24 hrs by flow cytometry
[8] = system: Jurkat; assay: Induction of apoptosis in human Jurkat cells assessed as increase in mitochondrial ROS production at 1 uM after 6 hrs post-irradiation with 2.5 J/cm'2 by FACS analysis; format: functional
Procedure, shortened: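 Jurkat cells were irradiated (2.5 J/cm²) with compound present and collected 6 h later. They were resuspended in HBSS with hydroethidine and DCFDA (2.5 and 5, respectively) and held at 37 °C for 15 or 30 min. Flow cytometry used 488 nm excitation, reading 620 nm for HE and 530 nm for DCF, with at least 10,000 events. Values are mean ± SD, three independent experiments.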

[9] = Phototoxicity against human sNCTC-2544 cells irradiated with 2.5 J/cm'2 after 72 hrs by MTT assay; format: functional, cell-based; conditions: NCTC-2544, light or radiation study; procedure, shortened: as §1
[10] = system: Jurkat; assay: Phototoxicity against human Jurkat cells irradiated with 3.75 J/cm'2 after 72 hrs by MTT assay; format: functional, cell-based; conditions: light or radiation study; procedure, shortened: as §1
[11] = system: Jurkat; assay: Induction of apoptosis in human Jurkat cells assessed as induction of loss of membrane potential at 1 uM after 2 hrs post-irradiation with 20 J/cm'2 using JC1 staining by FACS; format: functional; procedure, shortened: as §2
[12] = system: Jurkat; assay: Cell cycle arrest in human Jurkat cells assessed as accumulation in G2/M phase at 1 uM irradiated with 25 J/cm'2 after 24 hrs by flow cytometry
[13] = system: Jurkat; assay: Induction of apoptosis in human Jurkat cells assessed as induction of loss of membrane potential at 1 uM after 4 hrs post irradiation with 20 J/cm'2 using JC1 staining by FACS; format: functional; procedure, shortened: as §2
[14] = system: LoVo; assay: Phototoxicity against human LoVo cells irradiated with 2.5 J/cm'2 after 72 hrs by MTT assay; format: functional, cell-based; conditions: light or radiation study; procedure, shortened: as §1
[15] = system: Jurkat; assay: Cell cycle arrest in human Jurkat cells assessed as accumulation in subG1 phase at 1 uM irradiated with 20 J/cm'2 after 24 hrs by flow cytometry; format: functional
Procedure, shortened: (§3)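 Exponentially growing Jurkat cells (5 × 10⁵) were irradiated with compound present. Drug was removed, and cells were kept 24 h in RPMI-1640, fixed in ice-cold 70% ethanol, and treated overnight with RNAse (10 KU/mL) in PBS. Cells were stained with propidium iodide and run on a flow cytometer, with DNA content reported as the fraction of cells in each cycle phase.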

[16] = system: Jurkat; assay: Induction of apoptosis in human Jurkat cells assessed as induction of loss of membrane potential at 1 uM after 2 hrs post-irradiation with 20 J/cm'2 by flow cytometry; format: functional; procedure, shortened: as §2
[17] = system: Jurkat; assay: Induction of apoptosis in human Jurkat cells assessed as lysosomal dysfunction at 1 uM after 2 hrs post-irradiation with 2.5 J/cm'2 using acridine orange dye by flow cytometry; format: functional
Procedure, shortened: (§4)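 Jurkat cells were irradiated (2.5 J/cm²) with compound present and collected at 2 and 4 h. They were resuspended in RPMI-1640 containing acridine orange, and the percentage of red-fluorescent cells (intact lysosomes) was scored by flow cytometry. Values are mean ± SD of at least three independent experiments.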

[18] = system: Jurkat; assay: Induction of lipid peroxidation in human Jurkat cells irradiated with 2.5 J/cm'2 assessed as increase in malondialdehyde production after 24 hrs by TBARS assay relative to untreated control; format: functional, cell-based
Procedure, shortened: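 Jurkat cells (500,000) were irradiated (2.5 J/cm²) with compound present and incubated 24 h. Supernatant was kept with BHT, and cells were lysed in 1% SDS, with protein measured by the Peterson method. Malondialdehyde was measured by thiobarbituric acid reaction (fluorescence, 553 nm) against a 1,1,3,3-tetraethoxypropane standard curve. Results are given as nmol TBARS normalized to protein.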

[19] = system: MCF7; assay: Phototoxicity against human MCF7 cells irradiated with 2.5 J/cm'2 after 72 hrs by MTT assay; format: functional, cell-based; conditions: MCF7, light or radiation study; procedure, shortened: as §1
[20] = Phototoxicity against human sNCTC-2544 cells irradiated with 3.75 J/cm'2 after 72 hrs by MTT assay; format: functional, cell-based; conditions: NCTC-2544, light or radiation study; procedure, shortened: as §1
[21] = system: Jurkat; assay: Induction of apoptosis in human Jurkat cells assessed as phosphatidylserine esposure after 30 mins using annexin-V FITC and PI staining by flow cytometry; format: functional, cell-based
Procedure, shortened: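 Jurkat cells (100,000) were irradiated (2.5 J/cm²) with compound present and centrifuged 30 min, 1 h or 2 h later. They were stained with Annexin V-FITC/PI for 15 min in the dark, and FITC (FL1) and PI (FL3) were read by flow cytometry, with at least 10,000 events. Cells were classed as intact, early apoptotic, late apoptotic/necrotic or necrotic. Values are the mean of three experiments.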

[22] = system: K562; assay: Phototoxicity against human K562 cells irradiated with 3.75 J/cm'2 after 72 hrs by MTT assay; format: functional, cell-based; conditions: K562, light or radiation study; procedure, shortened: as §1
[23] = system: Jurkat; assay: Cell cycle arrest in human Jurkat cells assessed as accumulation in S phase at 1 uM irradiated with 20 J/cm'2 after 24 hrs by flow cytometry; format: functional; procedure, shortened: as §3
[24] = system: Jurkat; assay: Induction of apoptosis in human Jurkat cells assessed as lysosomal dysfunction at 1 uM after 4 hrs post-irradiation with 2.5 J/cm'2 using acridine orange dye by flow cytometry; format: functional; procedure, shortened: as §4
[25] = system: Jurkat; assay: Induction of apoptosis in human Jurkat cells assessed as lysosomal dysfunction at 2.5 uM after 4 hrs post-irradiation with 2.5 J/cm'2 using acridine orange dye by flow cytometry; format: functional
Procedure, shortened: (§5)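 Jurkat cells were irradiated (2.5 J/cm² UV-A) with the compound and collected 2 or 4 h later. They were resuspended in RPMI-1640 containing acridine orange 1 µM. Intact-lysosome cells were scored by red fluorescence on flow cytometry. Values are means ± SD of at least three independent experiments.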

[26] = system: Nucleic Acid; assay: Binding affinity to UV irradiated pBR322 assessed as strand break by electrophoresis; format: nucleic-acid assay; conditions: Escherichia coli
Procedure, shortened: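 Plasmid irradiated with the compound. Aliquots were then incubated at 37 °C with Fpg or Endo III. Bands were quantified densitometrically and supercoiled (Form I) and open circular (Form II) fractions were calculated.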

[27] = system: Jurkat; assay: Induction of apoptosis in human Jurkat cells assessed as induction of loss of membrane potential at 2.5 uM after 2 hrs post-irradiation with 20 J/cm'2 by flow cytometry; format: functional
Procedure, shortened: (§6)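 JC-1 probe at 1 µg/mL in HBSS was added to Jurkat cells spun down 2 or 4 h after UV-A irradiation with the compound. Green (FL1) and orange (FL2) fluorescence were read by flow cytometry, ≥10,000 events per sample. Values are means ± SD of at least three independent experiments.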

[28] = system: Jurkat; assay: Induction of apoptosis in human Jurkat cells assessed as increase in mitochondrial ROS production at 2.5 uM after 6 hrs post-irradiation with 2.5 J/cm'2 by FACS analysis; format: functional
Procedure, shortened: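 Jurkat cells were collected 6 h after UV-A irradiation (2.5 J/cm²) with the compound and resuspended in HBSS with hydroethidine 2.5 µM or DCFDA 5 µM. They were incubated at 37 °C for 15 or 30 min. Flow cytometry used 488 nm excitation, with emission at 620 nm (HE) or 530 nm (DCF), acquiring ≥10,000 events. Values are means ± SD of three independent experiments.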

[29] = system: Jurkat; assay: Induction of apoptosis in human Jurkat cells assessed as lysosomal dysfunction at 2.5 uM after 2 hrs post-irradiation with 2.5 J/cm'2 using acridine orange dye by flow cytometry; format: functional; procedure, shortened: as §5
[30] = system: Jurkat; assay: Induction of apoptosis in human Jurkat cells assessed as induction of loss of membrane potential at 2.5 uM after 2 hrs post-irradiation with 20 J/cm'2 using JC1 staining by FACS; format: functional; procedure, shortened: as §6
[31] = system: Jurkat; assay: Induction of apoptosis in human Jurkat cells assessed as induction of loss of membrane potential at 2.5 uM after 4 hrs post-irradiation with 20 J/cm'2 by flow cytometry; format: functional; procedure, shortened: as §6
[32] = Photodamaging activity to bovine serum albumin irradiated with 2.5 J/cm'2 UV light assessed as increase in carbonyl content; format: physicochemical; conditions: cattle
Procedure, shortened: (§7)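 BSA or RNase A at 2 mg/mL in phosphate buffer was irradiated with the compound in a quartz cuvette for various times. Carbonyl content was measured spectrophotometrically after 2,4-dinitrophenylhydrazine derivatization.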

[33] = system: Jurkat; assay: Induction of apoptosis in human Jurkat cells assessed as induction of loss of membrane potential at 2.5 uM after 4 hrs post irradiation with 20 J/cm'2 using JC1 staining by FACS; format: functional; procedure, shortened: as §6
[34] = Photodamaging activity to ribonuclease irradiated with 2.5 J/cm'2 UV light assessed as increase in carbonyl content; format: physicochemical; procedure, shortened: as §7

Row | SMILES | IC50 [1] | Activity [2] | IC50 [3] | IC50 [4] | IC50 [6] | Activity [7] | Activity [8] | IC50 [9] | Activity [12] | IC50 [14] | Activity [15] | Activity [17] | Activity [18] | IC50 [19] | IC50 [20] | IC50 [22] | Activity [23] | Activity [24] | further results
1 | CCOC(=O)c1cc2c(n1C)-c1[nH]c(=O)c(S(=O)(=O)c3ccccc3)cc1CC2 | 1000 nM | inactive | 700 nM | 1000 nM | 1000 nM | 16.1% | 0.7% | 1200 nM | 14% | 1100 nM | 63.3% | 29.72% | Dose-dependent effect | 1200 nM | 1100 nM | 900 nM | 6.6% | 36.97% | Activity [5]: 5.14%; IC50 [10]: 500 nM; Activity [11]: 98.68%; Activity [13]: 94.8%; Activity [16]: 1.3%; Activity [21]: Active
2 | O=c1ccc2ccc3occc3c2o1 [ANGELICIN] | 1500 nM | Active | 1000 nM | 1200 nM | 1500 nM | 12.3% | Active | 4200 nM | 10.2% | 3600 nM | 30.8% | 9.82% | Dose-dependent effect | 4400 nM | 900 nM | 1000 nM | 46.7% | 6.63% | Activity [25]: 50.85%; Activity [26]: Active; Activity [27]: 1.08%; Activity [28]: 15.82%; Activity [29]: 15.03%; Activity [30]: 98.92%; Activity [31]: 41.2%; Activity [32]: Active; Activity [33]: 58.8%; Activity [34]: Active
